Experimental data as given in ChEMBL document CHEMBL3864121, “Development of ebsulfur analogues as potent antibacterials against methicillin-resistant Staphylococcus aureus” (Bioorg Med Chem, 2016).
Values after ≈ are worked out from the molar mass of the structure shown. Active and inactive are the calls of the source. The rule behind the calls is not given here.

These molecules were tested on Staphylococcus aureus (assay: Antibacterial activity against methicillin-resistant Staphylococcus aureus S22 measured after overnight incubation by broth double-dilution method). Conditions: not given.
Format: functional
In short: (§1)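 MIC by broth double-dilution in liquid Mueller-Hinton medium. Values are reported in µg/mL.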
In the case of `NCC[C@H](O)C(=O)N[C@@H]1C[C@H](N)[C@@H](O[C@H]2O[C@H](CN)[C@@H](O)[C@H](O)[C@H]2O)[C@H](O)[C@H]1O[C@H]1O[C@H](CO)[C@@H](O)[C@H](N)[C@H]1O` [AMIKACIN], the MIC is reported as 7.8 µg/mL (≈ 13.3 µM).

These molecules were tested on Staphylococcus aureus (assay: Antibacterial activity against methicillin-resistant Staphylococcus aureus S24 measured after overnight incubation by broth double-dilution method). Conditions: not given.
Format: functional
In short: as §1
Molecule `NCC[C@H](O)C(=O)N[C@@H]1C[C@H](N)[C@@H](O[C@H]2O[C@H](CN)[C@@H](O)[C@H](O)[C@H]2O)[C@H](O)[C@H]1O[C@H]1O[C@H](CO)[C@@H](O)[C@H](N)[C@H]1O` [AMIKACIN] has an MIC of 31.3 µg/mL (≈ 53.4 µM).

Each molecule was assayed on Staphylococcus aureus (assay: Antibacterial activity against methicillin-resistant Staphylococcus aureus USA100 measured after overnight incubation by broth double-dilution method). Conditions: not given.
Format: functional
In short: as §1
`NCC[C@H](O)C(=O)N[C@@H]1C[C@H](N)[C@@H](O[C@H]2O[C@H](CN)[C@@H](O)[C@H](O)[C@H]2O)[C@H](O)[C@H]1O[C@H]1O[C@H](CO)[C@@H](O)[C@H](N)[C@H]1O` [AMIKACIN] showed an MIC of 62.5 µg/mL (≈ 107 µM).

What follows are molecules tested on Staphylococcus aureus (assay: Antibacterial activity against methicillin-resistant Staphylococcus aureus USA200 measured after overnight incubation by broth double-dilution method). Conditions: not given.
Format: functional
In short: as §1
Work on `NCC[C@H](O)C(=O)N[C@@H]1C[C@H](N)[C@@H](O[C@H]2O[C@H](CN)[C@@H](O)[C@H](O)[C@H]2O)[C@H](O)[C@H]1O[C@H]1O[C@H](CO)[C@@H](O)[C@H](N)[C@H]1O` [AMIKACIN] yielded an MIC of 62.5 µg/mL (≈ 107 µM).

The molecules below were run on Staphylococcus aureus (assay: Antibacterial activity against methicillin-resistant Staphylococcus aureus USA300 measured after overnight incubation by broth double-dilution method). Conditions: not given.
Format: functional
In short: as §1
For `NCC[C@H](O)C(=O)N[C@@H]1C[C@H](N)[C@@H](O[C@H]2O[C@H](CN)[C@@H](O)[C@H](O)[C@H]2O)[C@H](O)[C@H]1O[C@H]1O[C@H](CO)[C@@H](O)[C@H](N)[C@H]1O` [AMIKACIN], the MIC was 62.5 µg/mL (≈ 107 µM).

Each molecule was assayed on Staphylococcus aureus (assay: Antibacterial activity against methicillin-resistant Staphylococcus aureus USA600 measured after overnight incubation by broth double-dilution method). Conditions: not given.
Format: functional
In short: as §1
In the case of `NCC[C@H](O)C(=O)N[C@@H]1C[C@H](N)[C@@H](O[C@H]2O[C@H](CN)[C@@H](O)[C@H](O)[C@H]2O)[C@H](O)[C@H]1O[C@H]1O[C@H](CO)[C@@H](O)[C@H](N)[C@H]1O` [AMIKACIN], the MIC is reported as 62.5 µg/mL (≈ 107 µM).

What follows are molecules tested on Staphylococcus epidermidis (assay: Antibacterial activity against Staphylococcus epidermidis ATCC 35984 measured after overnight incubation by broth double-dilution method). Conditions: RP62A.
Format: functional
In short: (§2)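 MIC by broth double-dilution in Mueller-Hinton medium. Re-testing at the time-kill inoculum used 1×10^6 CFU/mL.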
Molecule `NCC[C@H](O)C(=O)N[C@@H]1C[C@H](N)[C@@H](O[C@H]2O[C@H](CN)[C@@H](O)[C@H](O)[C@H]2O)[C@H](O)[C@H]1O[C@H]1O[C@H](CO)[C@@H](O)[C@H](N)[C@H]1O` [AMIKACIN] has an MIC of 15.6 µg/mL (≈ 26.6 µM).

The molecules below were run on Enterococcus faecalis (assay: Antibacterial activity against Enterococcus faecalis ATCC 29212 measured after overnight incubation by broth double-dilution method). Conditions: not given.
Format: functional
In short: as §2
Work on `NCC[C@H](O)C(=O)N[C@@H]1C[C@H](N)[C@@H](O[C@H]2O[C@H](CN)[C@@H](O)[C@H](O)[C@H]2O)[C@H](O)[C@H]1O[C@H]1O[C@H](CO)[C@@H](O)[C@H](N)[C@H]1O` [AMIKACIN] yielded an MIC of 125 µg/mL (≈ 213 µM).

Each molecule was assayed on Enterococcus faecalis (assay: Antibacterial activity against Enterococcus faecalis ATCC 49533 measured after overnight incubation by broth double-dilution method). Conditions: not given.
Format: functional
In short: as §2
In the case of `NCC[C@H](O)C(=O)N[C@@H]1C[C@H](N)[C@@H](O[C@H]2O[C@H](CN)[C@@H](O)[C@H](O)[C@H]2O)[C@H](O)[C@H]1O[C@H]1O[C@H](CO)[C@@H](O)[C@H](N)[C@H]1O` [AMIKACIN], the MIC is reported as > 125 µg/mL.

Each molecule was assayed on Enterococcus faecium (assay: Antibacterial activity against Enterococcus faecium BM4105-RF measured after overnight incubation by broth double-dilution method). Conditions: not given.
Format: functional
In short: as §1
`NCC[C@H](O)C(=O)N[C@@H]1C[C@H](N)[C@@H](O[C@H]2O[C@H](CN)[C@@H](O)[C@H](O)[C@H]2O)[C@H](O)[C@H]1O[C@H]1O[C@H](CO)[C@@H](O)[C@H](N)[C@H]1O` [AMIKACIN] gave an MIC of 125 µg/mL (≈ 213 µM).

Each molecule was assayed on Enterococcus (assay: Antibacterial activity against Vancomycin-resistant Enterococcus measured after overnight incubation by broth double-dilution method). Conditions: not given.
Format: functional
In short: as §1
Molecule `NCC[C@H](O)C(=O)N[C@@H]1C[C@H](N)[C@@H](O[C@H]2O[C@H](CN)[C@@H](O)[C@H](O)[C@H]2O)[C@H](O)[C@H]1O[C@H]1O[C@H](CO)[C@@H](O)[C@H](N)[C@H]1O` [AMIKACIN] has an MIC of 62.5 µg/mL (≈ 107 µM).

What follows are molecules tested on Listeria monocytogenes (assay: Antibacterial activity against Listeria monocytogenes ATCC 19115 measured after overnight incubation by broth double-dilution method). Conditions: not given.
Format: functional
In short: as §2
Molecule `NCC[C@H](O)C(=O)N[C@@H]1C[C@H](N)[C@@H](O[C@H]2O[C@H](CN)[C@@H](O)[C@H](O)[C@H]2O)[C@H](O)[C@H]1O[C@H]1O[C@H](CO)[C@@H](O)[C@H](N)[C@H]1O` [AMIKACIN] has an MIC of 3.9 µg/mL (≈ 6.66 µM).

What follows are molecules tested on Mycolicibacterium smegmatis (assay: Antibacterial activity against Mycobacterium smegmatis MC2-155 measured after overnight incubation by broth double-dilution method). Conditions: str. MC2 155.
Format: functional
In short: as §1
With `NCC[C@H](O)C(=O)N[C@@H]1C[C@H](N)[C@@H](O[C@H]2O[C@H](CN)[C@@H](O)[C@H](O)[C@H]2O)[C@H](O)[C@H]1O[C@H]1O[C@H](CO)[C@@H](O)[C@H](N)[C@H]1O` [AMIKACIN] the MIC was ≤ 0.25 µg/mL.

Each molecule was assayed on Acinetobacter baumannii (assay: Antibacterial activity against Acinetobacter baumannii ATCC 19606 measured after overnight incubation by broth double-dilution method). Conditions: not given.
Format: functional
In short: as §2
`NCC[C@H](O)C(=O)N[C@@H]1C[C@H](N)[C@@H](O[C@H]2O[C@H](CN)[C@@H](O)[C@H](O)[C@H]2O)[C@H](O)[C@H]1O[C@H]1O[C@H](CO)[C@@H](O)[C@H](N)[C@H]1O` [AMIKACIN] gave an MIC of 7.8 µg/mL (≈ 13.3 µM).

Each molecule was assayed on Enterobacter cloacae (assay: Antibacterial activity against Enterobacter cloacae ATCC 13047 measured after overnight incubation by broth double-dilution method). Conditions: subsp. cloacae ATCC 13047.
Format: functional
In short: as §1
`NCC[C@H](O)C(=O)N[C@@H]1C[C@H](N)[C@@H](O[C@H]2O[C@H](CN)[C@@H](O)[C@H](O)[C@H]2O)[C@H](O)[C@H]1O[C@H]1O[C@H](CO)[C@@H](O)[C@H](N)[C@H]1O` [AMIKACIN] showed an MIC of 1 µg/mL (≈ 1.71 µM).

Each molecule was assayed on Escherichia coli (assay: Antibacterial activity against Escherichia coli MC1061 measured after overnight incubation by broth double-dilution method). Conditions: not given.
Format: functional
In short: as §1
For `NCC[C@H](O)C(=O)N[C@@H]1C[C@H](N)[C@@H](O[C@H]2O[C@H](CN)[C@@H](O)[C@H](O)[C@H]2O)[C@H](O)[C@H]1O[C@H]1O[C@H](CO)[C@@H](O)[C@H](N)[C@H]1O` [AMIKACIN], the MIC was 2 µg/mL (≈ 3.42 µM).

These molecules were tested on Klebsiella pneumoniae (assay: Antibacterial activity against Klebsiella pneumoniae ATCC 27736 measured after overnight incubation by broth double-dilution method). Conditions: not given.
Format: functional
In short: as §1
`NCC[C@H](O)C(=O)N[C@@H]1C[C@H](N)[C@@H](O[C@H]2O[C@H](CN)[C@@H](O)[C@H](O)[C@H]2O)[C@H](O)[C@H]1O[C@H]1O[C@H](CO)[C@@H](O)[C@H](N)[C@H]1O` [AMIKACIN] was tested, and the MIC was 1 µg/mL (≈ 1.71 µM).

These molecules were tested on Pseudomonas aeruginosa (assay: Antibacterial activity against Pseudomonas aeruginosa ATCC 27853 measured after overnight incubation by broth double-dilution method). Conditions: not given.
Format: functional
In short: as §2
With `NCC[C@H](O)C(=O)N[C@@H]1C[C@H](N)[C@@H](O[C@H]2O[C@H](CN)[C@@H](O)[C@H](O)[C@H]2O)[C@H](O)[C@H]1O[C@H]1O[C@H](CO)[C@@H](O)[C@H](N)[C@H]1O` [AMIKACIN] the MIC was 31.3 µg/mL (≈ 53.4 µM).

The molecules below were run on Salmonella enterica (assay: Antibacterial activity against Salmonella enterica ATCC 14028 measured after overnight incubation by broth double-dilution method). Conditions: not given.
Format: functional
In short: as §2
`NCC[C@H](O)C(=O)N[C@@H]1C[C@H](N)[C@@H](O[C@H]2O[C@H](CN)[C@@H](O)[C@H](O)[C@H]2O)[C@H](O)[C@H]1O[C@H]1O[C@H](CO)[C@@H](O)[C@H](N)[C@H]1O` [AMIKACIN] gave an MIC of 7.8 µg/mL (≈ 13.3 µM).

The molecules below were run on Staphylococcus epidermidis (assay: Antibacterial activity against Staphylococcus epidermidis ATCC 12228 measured after overnight incubation by broth double-dilution method). Conditions: not given.
Format: functional
In short: as §2
With `NCC[C@H](O)C(=O)N[C@@H]1C[C@H](N)[C@@H](O[C@H]2O[C@H](CN)[C@@H](O)[C@H](O)[C@H]2O)[C@H](O)[C@H]1O[C@H]1O[C@H](CO)[C@@H](O)[C@H](N)[C@H]1O` [AMIKACIN] the MIC was 31.3 µg/mL (≈ 53.4 µM).

Each molecule was assayed on Staphylococcus aureus (assay: Bacteriostatic activity against methicillin-resistant Staphylococcus aureus S22 at 0.5 times MIC measured up to 3 to 6 hrs by time kill analysis). Conditions: not given.
Format: functional
In the case of `NCC[C@H](O)C(=O)N[C@@H]1C[C@H](N)[C@@H](O[C@H]2O[C@H](CN)[C@@H](O)[C@H](O)[C@H]2O)[C@H](O)[C@H]1O[C@H]1O[C@H](CO)[C@@H](O)[C@H](N)[C@H]1O` [AMIKACIN], the Activity is reported as “Active”.

These molecules were tested on Staphylococcus aureus (assay: Bacteriostatic activity against methicillin-resistant Staphylococcus aureus S22 at MIC measured up to 3 to 6 hrs by time kill analysis). Conditions: not given.
Format: functional
`NCC[C@H](O)C(=O)N[C@@H]1C[C@H](N)[C@@H](O[C@H]2O[C@H](CN)[C@@H](O)[C@H](O)[C@H]2O)[C@H](O)[C@H]1O[C@H]1O[C@H](CO)[C@@H](O)[C@H](N)[C@H]1O` [AMIKACIN] was tested, and the Activity was “Active”.

The molecules below were run on Staphylococcus aureus (assay: Antibacterial activity against methicillin-resistant Staphylococcus aureus S22 using 1 10^6CFU/ml measured after overnight incubation by broth double-dilution method). Conditions: not given.
Format: functional
For `NCC[C@H](O)C(=O)N[C@@H]1C[C@H](N)[C@@H](O[C@H]2O[C@H](CN)[C@@H](O)[C@H](O)[C@H]2O)[C@H](O)[C@H]1O[C@H]1O[C@H](CO)[C@@H](O)[C@H](N)[C@H]1O` [AMIKACIN], the Activity was “Active”.
